Hits are enriched below; roughly 1.5% of the tested compounds scored in any of these assays.
Runt-SMMHC FRET – inhibitors of human RUNX1 Runt domain binding to CBFb-SMMHC; Q01196+Q13951; Cerulean-Runt/Venus-CBFb-SMMHC FRET ratio 530/480, 1 h; inhibition, % at 20 µM; 220,000 tested, 0.74% active;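 active means mean inhibition across duplicate retests at 20 µM reaching about 50%, limit read from the data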;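 further: 0% = DMSO wells and 100% = wells with excess untagged CBFb-SMMHC; inhibitors lower the FRET ratio by blocking Runt binding to CBFb-SMMHC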
Hck-Nef inh – human Hck-Nef kinase inhibition. inhibition, % at 20 µM. Recombinant Hck-YEEI plus Nef, Z-Lyte FRET kinase assay. 220,000 tested, 0.68% active;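 active means Hck-Nef kinase inhibition above about 50%, limit read from the data; inactive means inhibition below that limit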;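 further: 0% = DMSO with Hck plus Nef and 100% = Hck alone without Nef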
Target sequence (P08631 whole entry, looked up): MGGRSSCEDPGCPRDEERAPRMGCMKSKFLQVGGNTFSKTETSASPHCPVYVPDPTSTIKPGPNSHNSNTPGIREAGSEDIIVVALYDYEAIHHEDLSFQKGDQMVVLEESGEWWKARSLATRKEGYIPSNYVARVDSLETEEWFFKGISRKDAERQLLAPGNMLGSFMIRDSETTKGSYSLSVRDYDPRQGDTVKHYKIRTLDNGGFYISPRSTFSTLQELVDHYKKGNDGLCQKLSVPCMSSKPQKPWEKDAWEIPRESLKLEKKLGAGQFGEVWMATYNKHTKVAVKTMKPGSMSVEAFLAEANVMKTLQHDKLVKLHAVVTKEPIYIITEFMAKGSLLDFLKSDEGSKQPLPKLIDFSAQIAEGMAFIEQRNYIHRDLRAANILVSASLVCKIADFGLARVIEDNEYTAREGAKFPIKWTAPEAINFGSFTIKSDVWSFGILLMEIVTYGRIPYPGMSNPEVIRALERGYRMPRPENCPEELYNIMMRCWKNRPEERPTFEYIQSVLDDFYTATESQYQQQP
Runt-CBFb FRET – inhibitors of human RUNX1 Runt domain binding to CBFb; Cerulean-Runt/Venus-CBFb FRET ratio 530/480, 1 h; inhibition, % at 20 µM; 220,000 tested, 0.46% active; AID 1496;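 active means inhibition over about 50% at 20 µM in the single-dose screen, limit read from the data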;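 further: 0% = DMSO wells and 100% = excess unlabeled CBFb competitor control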
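Assay system: Cerulean-Runt domain / Medium: Tris 50 mM pH 7.5, KCl, K2SO4, 0.01% BSA / Timing: protein complex preformed 1 h, compound exposure 1 h, room temperature, dark / Measured by: FRET, excitation 422 nm, emission at 530 and 480 nm / Evaluation: loss of energy transfer signal / Control set: 5 µM unlabeled CBFb as full-inhibition high control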
CaV13 ICDI inh – Primary screen for inhibitors of IQ motif and Ca2+-dependent inactivation inhibitor domain binding in CACNA1D, Förster resonance energy transfer in living cells, …; HEK cells, CFP/YFP FRET ICDI-IQ, plate reader, 10 min; percent FRET-ratio fall versus neutral wells; inhibition, % at 12.3 µM; 340,000 tested, 0.098% active; AID 743397;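 active means mean replicate inhibition of at least 30% and at least 1% of replicates passing that level; inconclusive means only one of the two criteria is met; inactive means neither criterion is met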;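 further: 0% = median of the neutral control wells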
RanGTP-Impb inh – inhibitors of RanGTP-importin-beta interaction, primary screen, biochemical, FRET, CFP-Ran, YFP-importin-beta, homogeneous. cell-free CFP-Ran/YFP-importin-beta FRET ratio. inhibition, % (no concentration beside the values). 300,000 tested, 1.1% active. AID 2216;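 active means more than half of the replicate wells show a fall in the fluorescence ratio signal beyond about 16%, limit read from the data, passing the limit was not always enough; inconclusive means exactly half of the replicate wells pass the set limit; inactive means fewer than half of replicates pass the limit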;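 further: 0% = DMSO wells and 100% = Ran loaded with GDP instead of GTP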
Hck Nef conf – confirmation of Hck-Nef kinase inhibitors | shares compounds with Hck-Nef inh | Recombinant Hck-YEEI:Nef, Z-Lyte FRET kinase assay | calls only at 10 µM | 1,300 tested, 28% active;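 active means average inhibition of at least 50%, with Z-scores no higher than 3 in both the phospho-tyrosine peptide and fluorescence counterscreens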
Numbers without * were called inactive; i = inactive; u = inconclusive; x = not tested or not shown; + = active, no number.

SMILES	Runt-SMMHC FRET	Hck-Nef inh	Runt-CBFb FRET	CaV13 ICDI inh	RanGTP-Impb inh	Hck Nef conf
O=C1N=C(N2CCN(c3ccccc3)CC2)S/C1=C\c1ccco1	-10.1	32.7	0.7	-14.7	7.1	x
C=CCn1c(SCC(=O)Nc2sccc2C#N)nc2sc(C)c(C)c2c1=O	3.6	63.3*	-0.4	-5.5	3.7	+
Clc1ccc2[nH]c3c(c2c1)CCc1cn[nH]c1-3	-1.3	59.6*	4.0	x	-3.7	+
Cc1ccc(N=Cc2cc(Cc3ccccc3Cl)cc([N+](=O)[O-])c2O)c(O)c1	-44.3	55.8*	-17.8	x	-7.3	i
COc1cccc(N2CCN(C(=O)c3cccc(NC4=NC5CS(=O)(=O)CC5S4)c3)CC2)c1 (centres undefined)	x	x	x	-7.7	-3.9	x
CN(Cc1ccc2c(c1)OCCO2)C(=O)CSc1ncnc2sccc12	x	x	x	-5.5	x	x
C/C(=N\NC(=O)c1ccc(OC2OCCOC2Oc2ccc(C(=O)N/N=C(\C)c3ccncc3)cc2)cc1)c1ccncc1 (centres undefined)	-0.3	61.5*	-3.3	-11.4	-7.5	i
Cc1cc(NCCN2CCOCC2)n2c(nc3ccccc32)c1C#N	30.6	25.3	12.4	-4.7	5.3	x
COc1ccc2cc(N=Cc3nc(-c4ccc(C)cc4)oc3O)cnc2c1	-157.9	58.8*	-14.0	-12.3	6.6	i
CCn1c(C)c(C(C)=O)c(N2CCN(c3ccccc3)CC2)nc1=S	10.6	1.8	-61.6	x	19.5*	x
Cc1ccc(NC(=O)c2cc(=O)[nH]c3ccccc23)cc1C	x	x	x	1.2	0.3	x
COc1ccc(-c2cnnc(N/N=C/c3ccc(O)cc3)n2)cc1	2.9	71.3*	-5.1	-4.7	2.0	i
OCCNc1nc2ccccc2nc1NCCO	4.2	4.1	1.3	-19.2	3.5	x
Cc1ccc(C2NC(=O)c3c(sc4c3CCN(C)C4)N2)o1 (centres undefined)	71.7*	1.5	88.0*	-3.4	105.7*	x
COc1ccc(-c2oc3ncnc(NCCCN4CCOCC4)c3c2-c2ccc(OC)cc2)cc1	-7.9	93.7*	-1.9	-4.6	0.7	+
CCN(C(=O)c1cc2c(=O)n3ccccc3nc2n1C)C1CCCCC1	x	x	x	-4.1	u	x
Cc1ccc(-c2ccc(/C=N\NC(=O)c3cc4c(ccc5ccccc54)o3)o2)cc1[N+](=O)[O-]	-8.4	27.5	-0.7	x	3.9	x
O=C1C2C3C=CC(C2C(=O)N1CCO)C1C(=O)N(CCO)C(=O)C31 (centres undefined)	x	x	x	-2.3	0.7	x
Cn1c(SCC(=O)NN2C(=O)NC(C)(c3ccccc3)C2=O)nnc1-c1ccncc1 (centres undefined)	x	x	x	-3.8	x	x
COc1ccc(C(C)(C)C)cc1NC(=O)CCCN1C(=O)CN(C)C1=O	x	x	x	-5.9	x	x
COc1cccc2sc3ccc(C#CC4(O)CCCCC4)cc3c(=O)c12	x	x	x	-5.8	49.4*	x
Brc1ccc(C2C3=C(Nc4ncnn42)c2ccccc2OC3c2ccncc2)cc1 (centres undefined)	1.8	72.7*	-0.6	-4.5	2.9	+
O=C(O)c1cc([N+](=O)[O-])ccc1NCc1cccnc1	x	x	x	-19.4	-1.0	x
CCCCC1=CC2=CC(=O)C(C)(OC(=O)CCc3ccccc3)C(=O)C2=CO1 (centres undefined)	47.6	67.0*	3.1	-5.9	-17.8	+
CCOC(=O)c1c(NC(=O)/C=C/C(=O)O)sc(C)c1-c1ccc(F)cc1	1.1	51.3*	-1.4	-20.6	-3.4	+
SMILES	Runt-SMMHC FRET	Hck-Nef inh	Runt-CBFb FRET	CaV13 ICDI inh	RanGTP-Impb inh	Hck Nef conf
CC(=O)Oc1ccc2c(C)cc(=O)oc2c1	19.1	86.0*	8.8	-2.1	0.1	i
CCOC(=O)[C@]12CCCC=C1N(Cc1ccco1)C(=O)[C@H](CC(=O)NCCCOC)C2	x	x	x	-7.5	x	x
CCOCCCNC(=S)NCCCNc1nc2c(C)c(C)ccc2cc1C#N	38.4	34.8	10.4	14.8	x	x
CC(Oc1ccc(-n2cnnn2)cc1)C(=O)O (centres undefined)	-5.1	75.0*	1.0	-4.6	-1.5	i
Cc1onc(-c2c(F)cccc2Cl)c1C(=O)O/N=C(\N)c1ccc([N+](=O)[O-])o1	0.4	10.0	0.1	-7.1	-0.1	x
COCc1[nH][nH]c(=O)c1C=Nc1ccc(Oc2ccccc2)cc1	-2.2	91.3*	1.1	-1.1	-2.3	+
CCCCC1=CC2=CC(=O)C(C)(OC(=O)CCC(=O)OC)C(=O)C2=CO1 (centres undefined)	x	x	x	x	-13.4	x
O=C(CN1C(=O)NC2(CCOc3ccccc32)C1=O)NCCc1ccccc1 (centres undefined)	x	x	x	-6.2	x	x
COc1ccc(C(=O)NCCNc2nc3cc(C)cc(C)c3cc2C#N)cc1	x	x	x	-13.4	x	x
COc1ccc(OC)c(NC(=O)NCCCCc2ccccc2)c1	x	x	x	-7.9	3.8	x
CCc1cc(=O)oc2c(CNC(Cc3ccccc3)C(=O)O)c(O)ccc12 (centres undefined)	x	x	x	-4.5	0.8	x
Cc1ccc(CNC(=O)CN(C)S(=O)(=O)c2ccc3c(c2)n(C)c(=O)c(=O)n3C)cc1	x	x	x	x	5.4	x
C[C@H](CO)N1C[C@H](C)[C@H](CN(C)S(=O)(=O)c2cccc(F)c2)Oc2ncc(-c3cccc(C(=O)N(C)C)c3)cc2C1=O	x	x	x	-8.3	x	x
Cc1cc(=O)oc2c(CN3CCCC3)c(O)ccc12	x	x	x	-12.3	8.7	x
CC1C(=O)N2CCCc3cc(S(=O)(=O)N4CCN(c5ccc(F)cc5)CC4)cc1c32 (centres undefined)	x	x	x	-5.6	-0.5	x
CCn1c(C)nc2cc(C(=O)N/N=C/c3ccc(O)c(O)c3O)ccc21	13.6	74.9*	29.1	-2.8	4.2	+
CCOc1ccc(/C=C2\SC(=S)N(NS(=O)(=O)c3ccc(C)cc3)C2=O)cc1OC	-13.4	50.6*	-9.9	-2.0	2.4	+
COc1cc(/C=N/NC(=O)c2sc3nc(C)cc(C)c3c2N)ccc1O	31.6	51.5*	20.0	-15.7	u	x
CC(C)NC(=O)C1(C)CCN1C(=O)Cc1ccc(-c2ccccc2)cc1 (centres undefined)	x	x	x	-5.3	x	x
O=C(/C=C/c1ccco1)Nc1cc(Cl)ccc1C(=O)O	15.6	10.6	25.6	-6.3	2.6	x
O=C(NCc1ccccc1)C(c1ccc(F)cc1)N(C(=O)c1csnn1)c1ccccc1 (centres undefined)	x	x	x	-4.6	1.8	x
O=C(O)c1ccccc1/C=N/NC(=O)c1cc(-c2ccco2)nc2ccccc12	19.3	71.3*	14.1	-5.5	-6.9	+
Cc1c(Cc2ccccc2)c(=O)oc2c(CN(C)C)c(O)c(Cl)cc12	89.5*	116.0*	126.4*	-1.3	70.7*	x
CCOc1cc(C2C(C#N)=C(N)Oc3cc(N)ccc32)ccc1O (centres undefined)	x	x	x	-18.3	69.0*	x

From PubChem BioAssay
